ASAP1 inh – ASAP1 ArfGAP inhibition | hit rate 0.19% among 360,000 | inhibition, % at 16.5 µM | ASAP1-stimulated ARF1 GTP hydrolysis, GDP FP detection; in the data active = inhibition above about 25%
Target sequence (Q9ULH1 325-724 limits assumed): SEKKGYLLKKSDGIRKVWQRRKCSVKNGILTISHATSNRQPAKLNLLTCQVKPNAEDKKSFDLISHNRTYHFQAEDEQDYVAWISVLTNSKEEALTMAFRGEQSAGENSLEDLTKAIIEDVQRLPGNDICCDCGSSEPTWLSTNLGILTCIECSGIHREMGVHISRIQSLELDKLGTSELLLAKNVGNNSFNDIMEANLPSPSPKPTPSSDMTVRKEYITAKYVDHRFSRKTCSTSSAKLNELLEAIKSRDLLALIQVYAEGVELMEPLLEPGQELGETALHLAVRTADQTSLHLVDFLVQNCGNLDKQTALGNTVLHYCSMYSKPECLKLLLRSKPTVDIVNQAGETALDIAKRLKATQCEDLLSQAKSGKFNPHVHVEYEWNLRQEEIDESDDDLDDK
IDE act – activators of human insulin-degrading enzyme in cells | HEK cells, FAbeta-B cleavage, fluorescence polarization; 0% vehicle, 100% cell-free pure enzyme wells | hit rate 0.073% among 340,000 | P14735 | activation, % at 5.96 µM;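 active = activation above the mean of all tested compounds plus 3 SD, set per screening campaign, cut at about 17% in these data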
IDE inh – inhibits human insulin-degrading enzyme in HEK cells; P14735; FAbetaB cleavage, fluorescence polarization; inhibition, % at 5.59 µM; hit rate 0.41% among 320,000; AID 434962;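 active = percent inhibition above the average of all tested compounds plus 3 SD, set per screening campaign, cut at about 16% in these data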;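 also: IDE supplied by intact live HEK cells; FP after avidin binding of uncleaved biotin substrate so inhibition keeps polarization high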
ARFGAP1 inhibitor – inhibits rat ARF GTPase activating protein 1. Arfgap1-stimulated ARF1 GTP hydrolysis, GDP FP detection. hit rate 0.26% among 360,000. Q62848. inhibition, % at 16.5 µM;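 active = inhibition above a per-plate limit, mean inhibition of low control wells plus 3 SD, cut at about 25% in these data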
Target sequence (Q62848 1-136 limits assumed): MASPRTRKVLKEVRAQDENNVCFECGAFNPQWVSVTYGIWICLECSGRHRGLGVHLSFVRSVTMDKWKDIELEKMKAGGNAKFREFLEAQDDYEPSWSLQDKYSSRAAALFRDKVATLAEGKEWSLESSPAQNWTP
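System: truncated rat Arfgap1 GAP domain / Benchmarks: high control wells lacking Arfgap1, low control full reaction with DMSO / Times: compound-enzyme preincubation 20 min, reaction 120 min, detection 60 min, 25 °C / Repeats: one replicate per compound / Also added: human ARF1(Δ1-17)-GTP substrate / Measured by: Tracer-displacement fluorescence polarization with EDTA stop, 620/688 nm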
PREPL inh – inhibitors of human prolyl oligopeptidase-like enzyme PREPL; inhibition, % at 5.96 µM; AID 2751; recombinant PREPL, fluorescence polarization activity-based probe; hit rate 0.68% among 320,000; Q4J6C6; in the data active = inhibition above about 43%
ASAP1 GAP conf – ASAP1 inhibition confirmed | inhibition, % at 16.5 µM | shares compounds with ASAP1 inh | AID 624431 | ASAP1-stimulated Arf1 GTPase, GDP fluorescence polarization | hit rate 37% among 620;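 active = mean inhibition over triplicates exceeds the hit threshold derived for the earlier primary screening run, cut at about 25% in these data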
Each line names hits and unclear results; the compound was inactive in the other large screens (follow-up assays come after a bar, where shown). Sampled rows, rich in hits. Any-hit rate of the full collection: about 1.2%.

CCc1cc(=O)oc2cc(OCC(=O)O)c(Cl)cc12	none
O=c1[nH]c(Nc2ccc(F)cc2)cc2ccccc12	ASAP1 inh 37, ARFGAP1 inhibitor 43 | ASAP1 GAP conf 32
O=C1C=CC(=O)N1c1cccc2cccnc12	ASAP1 inh 25 (no result: IDE inh, PREPL inh) | ASAP1 GAP conf inactive
Cc1ccsc1C(=O)OCC(=O)NC1CCCCC1	ASAP1 inh 29 (no result: IDE act, IDE inh, PREPL inh) | ASAP1 GAP conf inactive
Cc1ccc(C)c(NC(=S)N/N=C/C(C)c2ccccc2)c1 (configuration not stated)	none
N#C/C(=C/c1ccc(N2CCOCC2)o1)C(=O)Nc1ccccc1	none (no result: IDE inh, PREPL inh)
Cc1ccc(CNC(=O)CN(C(=O)N2CCN(C)CC2)S(=O)(=O)c2ccc(C)cc2)cc1	none
CCOC(=O)C1=C(C)N=c2s/c(=C\c3ccc(OCC(=O)O)cc3)c(=O)n2C1c1ccccc1 (configuration not stated)	none
O=c1c2ccccc2sn1-c1cccc(Cl)c1	none (no result: IDE act, IDE inh, PREPL inh)
O=C(NCC1CCCO1)c1ccccc1NS(=O)(=O)c1ccc(F)cc1 (configuration not stated)	none
CCOC(=O)C1CCN(C(=O)COc2ccc3c(c2)OCO3)CC1	none
CS(=O)(=O)Nc1ccc(-c2ccc(/C=C3\SC(N)=NC3=O)o2)cc1	ASAP1 inh 30 | ASAP1 GAP conf 62
COc1ccc2nc(NC(=O)c3cccc(N4C(=O)CCC4=O)c3)sc2c1	ASAP1 inh 26 | ASAP1 GAP conf inactive
O=C(Nc1cccc(CNCCc2c[nH]c3ccccc23)c1)c1ccccc1Cl	ASAP1 inh 29 | ASAP1 GAP conf inactive
CC(=O)c1cc(C)c(OC(=O)c2ccccc2)c(C)c1	none (no result: IDE inh, PREPL inh)
O=C(C1CCC(CNS(=O)(=O)c2ccccc2)CC1)N1CCCCC1 (configuration not stated)	ASAP1 inh 28 | ASAP1 GAP conf inactive
C[C@H](CCC(=O)O)[C@H]1CC[C@H]2[C@@H]3CC[C@@H]4C[C@H](O)CC[C@]4(C)[C@H]3C[C@H](O)[C@]12C	none
Cc1ccc(S(=O)(=O)N(CC(=O)NCc2cccnc2)C2CCCCC2)cc1	none
O=C(NC1CCCc2ccccc21)c1ccc(S(=O)(=O)N2CCOCC2)cc1 (configuration not stated)	none
CCc1cc(=O)oc2cc(OC(C)C(=O)O)c(Cl)cc12 (configuration not stated)	ASAP1 inh 27 | ASAP1 GAP conf inactive
Cc1cccc(/C=N/NC(=O)C(C)Nc2cccc3ccccc23)n1 (configuration not stated)	ASAP1 inh 29 | ASAP1 GAP conf inactive
O=C(Oc1ccc2ccc(=O)oc2c1)c1ccco1	none
C#CCOCCOCCOCCNc1nc(N2CCOCC2)nc(N2CCN(C(=O)CCCCCCCCCCNC(=O)[C@@H](CCC(=O)O)n3cc(CCCCCN)nn3)CC2)n1	none
CC(=O)Nc1ccc(Sc2ccc([N+](=O)[O-])o2)cc1	ASAP1 inh 31 (no result: IDE inh, PREPL inh) | ASAP1 GAP conf inactive
O=c1c2cc(C(F)(F)F)ccc2sn1-c1ccccc1	none (no result: IDE act, IDE inh, PREPL inh)
COc1ccc(Br)cc1C(=O)Nc1ccc(N2CCCC2)cc1	ASAP1 inh 32, ARFGAP1 inhibitor 46 | ASAP1 GAP conf 49
CCOC(=O)Cn1c(-c2ccccc2)nc2ccccc2c1=O	ASAP1 inh 26 | ASAP1 GAP conf inactive
CCc1ccc(OCC(=O)N2CCc3ccccc32)cc1	ASAP1 inh 26 | ASAP1 GAP conf inactive
Cc1ccc(CC(=O)N2CCN(C(=O)C3CCCO3)CC2)cc1 (configuration not stated)	none
CCCN(CC(=O)Nc1ccccc1C)C(=O)c1sc2ccccc2c1Cl	none
COc1cc(O)cc(/C=C/c2ccccc2)c1	ASAP1 inh 27 (no result: IDE inh, PREPL inh) | ASAP1 GAP conf inactive
CCOC(=O)C1CCCN(C(=O)c2cccc(S(=O)(=O)N(Cc3ccccc3)c3ccccc3OC)c2)C1 (configuration not stated)	ASAP1 inh 29 | ASAP1 GAP conf inactive
CC(Nc1cccc2ccccc12)C(=O)N/N=C/c1ccc([N+](=O)[O-])cc1 (configuration not stated)	ASAP1 inh 26 | ASAP1 GAP conf inactive
Cc1cc(NC(=O)C2CCN(C(=O)c3ccco3)CC2)ccc1Br	ASAP1 inh 30 | ASAP1 GAP conf inactive
O=C(COc1ccc(Cl)cc1)NNC(=O)c1cccnc1	none
Cc1cc(C2(c3ccc(O)c(C)c3)OC(=O)c3ccccc32)ccc1O	none
Cn1c(SCC(=O)NC2CCCCC2)nc2c(c1=O)SCC2	none (no result: IDE act, IDE inh, PREPL inh)
OCCCNc1cc(-c2ccnc(Nc3cccc(Cl)c3)n2)ccn1	ASAP1 inh 27 | ASAP1 GAP conf inactive
C[C@H](CCC(=O)OCc1cn(CC(=O)c2ccc(O)cc2)nn1)C1CC[C@H]2[C@@H]3CC[C@@H]4C[C@H](O)CC[C@]4(C)[C@H]3C[C@H](O)[C@]12C (some centres not stated)	ASAP1 inh 29 (no result: IDE inh, PREPL inh) | ASAP1 GAP conf inactive
N/C(=N\N=C\c1ccnc2ccccc12)SC1CC(=O)N(c2ccc(Br)cc2)C1=O (configuration not stated)	ASAP1 inh 61 | ASAP1 GAP conf 88
Cc1ccccc1NC(=O)c1cccc(N2C(=O)C3C4CC(C(Br)C4Br)C3C2=O)c1 (configuration not stated)	ASAP1 inh 28 (no result: IDE inh, PREPL inh) | ASAP1 GAP conf inactive
O=C(Nc1ccc(N2CCOCC2)c(Cl)c1)c1ccc2c(c1)OCCO2	none
c1ccc(CNc2nc(-c3cccnc3)nc3ccccc23)cc1	none (no result: IDE inh, PREPL inh)
Cn1c(SCC(=O)NC2CCCC2)nc2c(c1=O)SCC2	ASAP1 inh 28 | ASAP1 GAP conf inactive
O=C(CSc1nnc(SCc2ccc(Cl)cc2)s1)N/N=C/c1c[nH]c2ccccc12	none
Cc1ccc(NC(=O)CSc2ncccc2C(=O)Oc2cccc([N+](=O)[O-])c2)cc1Cl	ASAP1 inh 44 | ASAP1 GAP conf 39
COc1ccc(-n2c3nc4ccccc4nc3c3c(=N)oc(C)nc32)cc1	ASAP1 inh 30 | ASAP1 GAP conf inactive
NS(=O)(=O)c1ccc(CCNc2nc3c(-c4cccc(F)c4)nnn3c3ccccc23)cc1	ASAP1 inh 55 | ASAP1 GAP conf 88
CC(C)Oc1ccc(S(=O)(=O)N2CCOCC2)cc1NC(=O)C1CCCCC1	none
O=C(Nc1ccc(CSc2ccccc2)cc1)c1ccco1	ASAP1 inh 25 | ASAP1 GAP conf inactive
Cc1ccc(S(=O)(=O)NCCC(=O)OCC(=O)NC(=O)c2cccn2C)cc1	none
N#Cc1cccc(NC(=O)CSc2ccc3c4c(cccc24)C(=O)c2ccccc2-3)c1	ASAP1 inh 100 | ASAP1 GAP conf 111
CCOC(=O)C1=C(CSc2nc(-c3ccncc3)ccc2C#N)OC(N)=C(C#N)C1c1ccc(OC)cc1 (configuration not stated)	none
Cc1cccc(C)c1OCC(=O)N(Cc1cccs1)C1CCS(=O)(=O)C1 (configuration not stated)	none

Source: PubChem BioAssay
